Laboratory results reported in ChEMBL document CHEMBL4020827, “Targeting Multiple Effector Pathways in Pancreatic Ductal Adenocarcinoma with a G-Quadruplex-Binding Small Molecule” (J Med Chem, 2018).

How the values were obtained:
[1] = test system: PANC-1; assay: Effect on SHANK2 gene expression in human PANC1 cells at 400 nM after 6 hrs by RNA sequence analysis relative to control; format: functional
How it was run: (§1)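 RNA-seq: cells seeded overnight in 60 mm plates (PANC-1 0.35 x 10^6, MIA PaCa-2 1.5 x 10^6 cells/well), then exposed to 400 nM compound for 6 or 24 h against untreated controls. Cell lines mycoplasma-free by RNA-capture ELISA and STR-profiled. Differentially expressed genes called at FDR < 0.1.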

[2] = test system: PANC-1; assay: Effect on RPTOR gene expression in human PANC1 cells at 400 nM after 6 hrs by RNA sequence analysis relative to control; format: functional; how it was run: as §1
[3] = test system: MIA PaCa-2; assay: Effect on CTBP1 gene expression in human MIAPaCa2 cells at 400 nM after 24 hrs by RNA sequence analysis relative to control; format: functional
How it was run: (§2)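 PANC-1 (0.35 x 10^6) or MIA PaCa-2 (1.5 x 10^6) cells seeded overnight in 60 mm plates, then exposed to 400 nM compound for 6 or 24 h; untreated cells as controls. Cells were mycoplasma-free and STR-certified. Differential expression by RNA-seq, called at FDR < 0.1.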

[4] = test system: PANC-1; assay: Effect on PFKFB4 gene expression in human PANC1 cells at 400 nM after 6 hrs by RNA sequence analysis relative to control; format: functional
[5] = test system: MIA PaCa-2; assay: Effect on ARF6 gene expression in human MIAPaCa2 cells at 400 nM after 6 hrs by RNA sequence analysis relative to control; format: functional; how it was run: as §2
[6] = Selectivity index, ratio of IC50 for human WI38 cells to IC50 for human MIAPaCa2 cells; format: functional
How it was run: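 SRB growth-inhibition assay over 96 h with compounds dissolved in water; cells grown in 10 % FBS at 37 °C, 5% CO2. Absorbance at 540 nm as a percentage of untreated wells gives the IC50. Values are averages of >3 determinations, with the ratio taken as WI-38 IC50 over MIA PaCa-2 IC50.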

[7] = test system: PANC-1; assay: Effect on MAPK9 gene expression in human PANC1 cells at 400 nM after 24 hrs by RNA sequence analysis relative to control; format: functional
[8] = test system: MIA PaCa-2; assay: Effect on ULK1 gene expression in human MIAPaCa2 cells at 400 nM after 6 hrs by RNA sequence analysis relative to control; format: functional; how it was run: as §1
[9] = test system: MIA PaCa-2; assay: Effect on PRKCZ gene expression in human MIAPaCa2 cells at 400 nM after 24 hrs by RNA sequence analysis relative to control; format: functional
[10] = test system: Mus musculus; assay: Toxicity in CD-1 nude mouse xenografted with human MIAPaCa2 cells assessed as change in body weight at 15 mg/kg, iv administered twice weekly for 4 weeks measured for 40 days; format: organism-based; conditions: in vivo, 960 h
[11] = Binding affinity to 5'-FAM/3'-TAMRA labeled BCL2 promoter G-quadruplex DNA (unknown origin) assessed as change in melting temperature at 1 uM by FRET assay
How it was run: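 FRET melting with FAM/TAMRA dual-labelled oligonucleotides at 400 nM, annealed at 95 °C for 10 min in 60 mM potassium cacodylate pH 7.4 and slowly cooled. Ligand final 1 μM; solution contains 50 mM K+. Fluorescence read every 0.5 °C over 30–100 °C with 30 s hold, excitation 450–495 nm and emission 515–545 nm. ΔTm from curve fitting, triplicate measurements.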

[12] = test system: PANC-1; assay: Effect on PIK3R2 gene expression in human PANC1 cells at 400 nM after 6 hrs by RNA sequence analysis relative to control; format: functional
[13] = test system: PANC-1; assay: Effect on TEAD4 gene expression in human PANC1 cells at 400 nM after 24 hrs by RNA sequence analysis relative to control; format: functional; how it was run: as §1
[14] = test system: PANC-1; assay: Effect on PAK1 gene expression in human PANC1 cells at 400 nM after 6 hrs by RNA sequence analysis relative to control; format: functional
[15] = test system: PANC-1; assay: Effect on PRDM16 gene expression in human PANC1 cells at 400 nM after 6 hrs by RNA sequence analysis relative to control; format: functional
[16] = Drug uptake in tumor at flank region of CD-1 nude mouse xenografted with human MIAPaCa2 cells at 15 mg/kg, iv measured after 4 hrs; format: ADME, organism-based, Neoplasm; conditions: in vivo
[17] = test system: MIA PaCa-2; assay: Effect on AKT1 gene expression in human MIAPaCa2 cells at 400 nM after 24 hrs by RNA sequence analysis relative to control; format: functional; how it was run: as §2
[18] = test system: PANC-1; assay: Effect on GLI2 gene expression in human PANC1 cells at 400 nM after 24 hrs by RNA sequence analysis relative to control; format: functional; how it was run: as §2
[19] = test system: MIA PaCa-2; assay: Growth inhibition of human MIAPaCa2 cells after 96 hrs by SRB assay; format: functional, cell-based; conditions: MIA PaCa-2, 96 h
How it was run: (§3)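 Cell lines kept at 37 °C, 5% CO2 in medium with 10% FBS and 2 mM L-glutamine. Compound dissolved in water, filter-sterilised, 10 mM stock diluted into media. Growth read by 96 h sulforhodamine B assay, absorbance at 540 nm. IC50 taken from mean absorbance per concentration as % of untreated wells, >3 individual determinations with standard deviations.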

[20] = test system: MIA PaCa-2; assay: Effect on ULK1 gene expression in human MIAPaCa2 cells at 400 nM after 24 hrs by RNA sequence analysis relative to control; format: functional; how it was run: as §1
[21] = test system: PANC-1; assay: Effect on FASN gene expression in human PANC1 cells at 400 nM after 6 hrs by RNA sequence analysis relative to control; format: functional; how it was run: as §2
[22] = test system: CAPAN-1; assay: Growth inhibition of human Capan1 cells after 96 hrs by SRB assay; format: functional, cell-based; conditions: CAPAN-1, 96 h; how it was run: as §3
[23] = test system: PANC-1; assay: Effect on MAPK12 gene expression in human PANC1 cells at 400 nM after 6 hrs by RNA sequence analysis relative to control; format: functional
[24] = test system: PANC-1; assay: Effect on TEAD3 gene expression in human PANC1 cells at 400 nM after 6 hrs by RNA sequence analysis relative to control; format: functional; how it was run: as §1
[25] = Binding affinity to 5'-FAM/3'-TAMRA labeled KRAS32 promoter G-quadruplex DNA (unknown origin) assessed as change in melting temperature at 1 uM by FRET assay
How it was run: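 FRET melting of FAM/TAMRA dual-labelled promoter G4 oligonucleotides, 400 nM, annealed at 95 °C for 10 min in 60 mM potassium cacodylate (pH 7.4) then cooled to RT. Ligand at 1 μM in solution with 50 mM K+. Fluorescence (ex 450–495, em 515–545 nm) read every 0.5 °C over 30–100 °C with a 30 sec hold per step. ΔTm from curve fitting; triplicate measurements.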

[26] = test system: MIA PaCa-2; assay: Effect on ROBO3 gene expression in human MIAPaCa2 cells at 400 nM after 24 hrs by RNA sequence analysis relative to control; format: functional; how it was run: as §1
[27] = test system: MIA PaCa-2; assay: Effect on IQSEC1 gene expression in human MIAPaCa2 cells at 400 nM after 6 hrs by RNA sequence analysis relative to control; format: functional; how it was run: as §2
[28] = test system: MIA PaCa-2; assay: Effect on mLST8 gene expression in human MIAPaCa2 cells at 400 nM after 24 hrs by RNA sequence analysis relative to control; format: functional; how it was run: as §1
[29] = test system: PANC-1; assay: Effect on PARD6A gene expression in human PANC1 cells at 400 nM after 24 hrs by RNA sequence analysis relative to control; format: functional

**Q.** For O=C1c2ccc3c4c(c(NCCN5CCCC5)cc(c24)C(=O)N1CCCN1CCOCC1)C(=O)N(CCCN1CCOCC1)C3=O, which log2FC [1] is on record?
**A.** The log2FC was -1.65.

**Q.** And the log2FC [2]?
**A.** The log2FC was -0.8.

**Q.** What about the log2FC [3] of the same compound?
**A.** The log2FC was -1.17.

**Q.** What about the log2FC [4] of the same compound?
**A.** The log2FC was -0.57.

**Q.** And the log2FC [5]?
**A.** The log2FC was -0.89.

**Q.** What about the “Ratio IC50” value [6] of the same compound?
**A.** The value was 170.

**Q.** And the log2FC [7]?
**A.** Its log2FC is -0.75.

**Q.** And the log2FC [8]?
**A.** The log2FC was 0.03.

**Q.** And the log2FC [9]?
**A.** Its log2FC is -2.01.

**Q.** What about the Activity [10] of the same compound?
**A.** The Activity was “Non-Toxic”.

**Q.** What about the ΔTm [11] of the same compound?
**A.** The ΔTm was 13.3 °C.

**Q.** And the log2FC [12]?
**A.** The log2FC was -0.45.

**Q.** What about the log2FC [13] of the same compound?
**A.** The log2FC was -0.47.

**Q.** And the log2FC [14]?
**A.** The log2FC was -0.54.

**Q.** And the log2FC [15]?
**A.** The log2FC was -2.4.

**Q.** What about the Drug uptake [16] of the same compound?
**A.** The Drug uptake was “Active”.

**Q.** And the log2FC [17]?
**A.** Its log2FC is -0.98.

**Q.** What about the log2FC [18] of the same compound?
**A.** The log2FC was 0.38.

**Q.** What about the IC50 [19] of the same compound?
**A.** The IC50 was 0.007 µM.

**Q.** What about the log2FC [20] of the same compound?
**A.** Its log2FC is -0.6.

**Q.** And the log2FC [21]?
**A.** Its log2FC is -0.73.

**Q.** And the IC50 [22]?
**A.** The IC50 was 0.016 µM.

**Q.** What about the log2FC [23] of the same compound?
**A.** The log2FC was -0.75.

**Q.** And the log2FC [24]?
**A.** Its log2FC is -0.59.

**Q.** And the ΔTm [25]?
**A.** The ΔTm was 9.6 °C.

**Q.** What about the log2FC [26] of the same compound?
**A.** Its log2FC is -0.53.

**Q.** And the log2FC [27]?
**A.** Its log2FC is -1.11.

**Q.** And the log2FC [28]?
**A.** The log2FC was -1.28.

**Q.** And the log2FC [29]?
**A.** The log2FC was -1.41.
